PGC1a acetyl inh: modulators of PGC1a acetylation; inhibition, % at 15.6 µM; actives 0.17% (n = 350,000); U2OS PGC1a acetylation, AlphaScreen anti-acetyl-lysine; with virally co-expressed GCN5 acetyltransferase;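 active = every replicate shows inhibition of at least 40%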
DENV2 CPE: inhibitors of DENV2 cytopathic effect | DENV2-infected cells, cytopathic effect rescue, plate reader | AID 651640 | CPE inhibition, % at 9.99 µM | actives 1.7% (n = 350,000); in the data active = CPE inhibition above about 20%, passing the limit was not always enough; tested in BHK-21 cells
SIRT5 inh: inhibitors of human sirtuin-5 desuccinylase. Q9NXA8. Purified SirT5, succinyl-peptide AMC, trypsin-coupled fluorescence. inhibition, % at 15 µM. actives 1.1% (n = 330,000); in the data active = inhibition above about 15%
Target sequence (Q9NXA8 whole entry, looked up): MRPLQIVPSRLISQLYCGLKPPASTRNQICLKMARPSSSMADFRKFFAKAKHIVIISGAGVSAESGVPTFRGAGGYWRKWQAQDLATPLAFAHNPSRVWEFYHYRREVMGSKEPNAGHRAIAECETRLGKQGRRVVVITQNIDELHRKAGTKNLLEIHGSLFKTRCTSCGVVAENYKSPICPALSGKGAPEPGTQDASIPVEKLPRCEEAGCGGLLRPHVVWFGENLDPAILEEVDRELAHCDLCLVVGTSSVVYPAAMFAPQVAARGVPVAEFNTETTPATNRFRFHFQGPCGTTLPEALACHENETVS
Statin myotox sup: suppressors of simvastatin-induced myotoxicity in C2C12 myotubes | rescue of ATP level, % at 7.49 µM | actives 0.78% (n = 330,000) | ATP luminescence, 48 h; scaled: DMSO 0, geranylgeraniol control 100 | AID 602340;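 active = mean ATP rescue above about 67%, or every replicate alone reaching that limit, limit read from the data, passing the limit was not always enough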;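 note: myotubes were challenged with 10 µM simvastatin during compound exposure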
S100A4 inh HTS: inhibitors of human S100A4 binding to myosin IIA peptide; P26447; S100A4/TAMRA-MyoIIA peptide fluorescence polarization; inhibition, % at 10.7 µM; actives 0.14% (n = 360,000);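 active = mean inhibition of at least 70% across replicates, with every replicate also reaching that level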
Target sequence (P26447 whole entry, looked up): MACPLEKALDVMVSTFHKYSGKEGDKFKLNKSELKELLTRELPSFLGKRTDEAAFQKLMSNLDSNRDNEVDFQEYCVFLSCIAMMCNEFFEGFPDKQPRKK
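Material: S100A4 monomer protein / Buffer or medium: 50 mM HEPES pH 7.2, 10 mM CaCl2, 100 mM KCl / Times: 5 min incubation before reading / Benchmarks: neutral control DMSO, positive control TFP / Reagent: labelled myosin peptide probe, 5 nM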
Each line names hits and unclear results; the compound was inactive in the other large screens. Hits are enriched below; roughly 2.9% of the tested compounds scored in any of these assays.

Cc1ccc(NC(=O)N2CCCC2)cc1Cl	none (no result: PGC1a acetyl inh, Statin myotox sup)
CC(=O)OCCCN(C)CC/C=C1/c2ccccc2CSc2ccccc21	DENV2 CPE 43 (no result: Statin myotox sup)
C[C@H](CO)N1C[C@H](C)[C@H](CN(C)Cc2ccc(Oc3ccccc3)cc2)Oc2c(NS(=O)(=O)c3ccc(Cl)cc3)cccc2C1=O	Statin myotox sup 80
C/C=C/c1cccc(-c2nc(C(=O)NCc3ccncc3)cc3c2[C@@H](CCO)N([S@](=O)C(C)(C)C)C3)c1	none (no result: Statin myotox sup)
NCCCCCNC(=O)[C@@H]1C[C@@H]2C(=O)N[C@@H](Cc3ccccc3)C(=O)N2[C@@H]1c1cccc(OCCO)c1	none (no result: PGC1a acetyl inh, Statin myotox sup)
COCC(=O)Nc1ccc2c(c1)OC[C@@H](C)N(Cc1ccccc1)C[C@H](C)[C@H](OC)CN(C)C2=O	none
CCNC(=O)C[C@@H]1CC[C@@H]2[C@H](COC[C@@H](O)CN2Cc2ccncc2)O1	none
CC(C)=C(NC(=O)c1ccccc1Cl)C(=O)NCCc1nc2ccccc2[nH]1	DENV2 CPE 130.0
COc1ccc(-c2csc(C(C)(O)c3ccccc3)n2)cc1OC (stereo unspecified)	Statin myotox sup 112
CCCCNc1c(-c2ccc(-c3cccc(Cl)c3)cc2)nc2ccc(Cl)cn12	DENV2 CPE 59 (no result: SIRT5 inh)
C[C@H](NC(=O)OCc1ccccc1)C(=O)NNC(=O)[C@H](Cc1ccccc1)NC(=O)OC(C)(C)C	none (no result: PGC1a acetyl inh)
C/C=C/c1ccc([C@@H]2[C@H](CO)N(CC3CC3)C23CN(S(C)(=O)=O)C3)cc1	none (no result: Statin myotox sup)
O=C(Cc1ccccn1)NCC[C@H]1CC[C@@H](NS(=O)(=O)c2ccccc2)[C@H](CO)O1	none
C[C@H]1CN([C@@H](C)CO)C(=O)c2cc(NC(=O)Nc3ccccc3)ccc2O[C@@H]1CN(C)C(=O)NC1CCCCC1	none
C[C@H](CO)N1C[C@H](C)[C@@H](CN(C)Cc2cccnc2)OCc2cn(nn2)CCCC1=O	none (no result: DENV2 CPE, SIRT5 inh, S100A4 inh HTS)
C[C@@H]1CN([C@@H](C)CO)C(=O)Cc2cc(NC(=O)C3CC3)ccc2O[C@H]1CN(C)C(=O)Nc1ccc2c(c1)OCO2	none
COc1ccc(C(CCN2CCOCC2)c2c(OC)cc(OC)c3c(C)cc(=O)oc23)cc1 (stereo unspecified)	DENV2 CPE 56
COc1ccccc1S(=O)(=O)N(C)C[C@H]1OCc2cn(nn2)CCCC(=O)N([C@@H](C)CO)C[C@H]1C	none
COc1ccc(S(=O)(=O)Nc2cccc3c2O[C@@H](CN(C)S(=O)(=O)c2ccc(C)cc2)[C@H](C)CN([C@H](C)CO)C3=O)cc1	none (no result: SIRT5 inh, S100A4 inh HTS)
C[C@@H]1CCCCO[C@H](CN(C)C(=O)CCCN(C)C)[C@@H](C)CN([C@@H](C)CO)C(=O)c2cc(NC(=O)Nc3cccc4ccccc34)ccc2O1	SIRT5 inh 17.6 (no result: Statin myotox sup)
CNC[C@H]1Oc2ccc(NC(=O)c3ccncc3)cc2CC(=O)N([C@@H](C)CO)C[C@@H]1C	none
C[C@H](O)C#Cc1ccc2c(c1)O[C@H](CN(C)Cc1ccc(-c3ccccc3)cc1)[C@H](C)CN([C@@H](C)CO)S2(=O)=O	SIRT5 inh 27
OCCNCCNCc1ccc(-c2ccccc2)cc1	none (no result: PGC1a acetyl inh, Statin myotox sup)
CNC[C@@H]1Oc2c(NS(=O)(=O)c3cccs3)cccc2C(=O)N([C@@H](C)CO)C[C@H]1C	none
CCCNC(=O)C[C@@H]1C[C@@H]2c3cc(NC(=O)C4CCC4)ccc3O[C@@H]2[C@H](CO)O1	none
CCN1CCN(C(=O)/C=C/c2ccc(OC)c(OC)c2)CC1	DENV2 CPE 20.1
OC(COC(c1ccc(F)cc1)c1ccc(F)cc1)CN1CCCC1 (stereo unspecified)	DENV2 CPE 41
CCC(C)Sc1ccc([C@@H]2[C@@H]3C(=O)N(CC)C(=O)[C@@H]3[C@]3(C(=O)OC)CCCCN23)cc1OC (stereo partly specified)	Statin myotox sup 138
O=C(C[C@@H]1CC[C@@H]2[C@H](COC[C@H](O)CN2C(=O)Nc2ccc(F)cc2)O1)NC1Cc2ccccc2C1	none
COc1ccc(C#Cc2ccc([C@H]3[C@@H](CO)N4CCCCN(S(=O)(=O)c5ccccc5)C[C@@H]34)cc2)cc1	DENV2 CPE 82
C[C@@H]1CCCCO[C@H](CN(C)C(=O)Cc2ccccc2)[C@@H](C)CN([C@H](C)CO)C(=O)c2cc(NC(=O)Nc3cccc4ccccc34)ccc2O1	none (no result: Statin myotox sup)
COCCn1c(-c2ccc(-c3ccc([N+](=O)[O-])cc3Br)o2)nc2c1c(=O)[nH]c(=O)n2CC(C)C	SIRT5 inh 15
OC(COC(c1ccc(Cl)cc1)c1ccc(Cl)cc1)CN1CCN(c2ccccn2)CC1 (stereo unspecified)	DENV2 CPE 45 (no result: Statin myotox sup)
COc1ccc(NC(=O)/C=C/c2cccc(C(F)(F)F)c2)cn1	DENV2 CPE 23.4 (no result: PGC1a acetyl inh)
Cc1ccc(S(=O)(=O)Nc2ccc(O)c3ncccc23)cc1	DENV2 CPE 107.5 (no result: SIRT5 inh)
CCc1ccccc1N(CC)C(=O)c1cn(C)c(=O)c2cc(OC)c(OC)cc12	Statin myotox sup 95 (no result: DENV2 CPE, SIRT5 inh, S100A4 inh HTS)
C[C@@H]1CCCCO[C@@H](CN(C)Cc2ccc3c(c2)OCO3)[C@H](C)CN([C@H](C)CO)C(=O)c2cc(NS(=O)(=O)c3cccs3)ccc2O1	DENV2 CPE 38 (no result: SIRT5 inh, Statin myotox sup, S100A4 inh HTS)
COc1cc2c(cc1OC)C(C)N(C(=O)Cn1ncc3c1-c1cc(C)ccc1OC3)CC2 (stereo unspecified)	DENV2 CPE 70 (no result: SIRT5 inh)
Cc1oc(C(C)(C)C)cc1C(=O)Nc1ccc2c(c1)OCO2	none
CN(C)c1ccc(CCc2ccc(N)cc2)cc1	DENV2 CPE 26
Oc1ccc(-c2n[nH]c(C(F)(F)F)c2-c2ccccc2)c(O)c1	SIRT5 inh 44 (no result: Statin myotox sup)
C[C@H]1CN([C@@H](C)CO)C(=O)c2c(c3ccccc3n2C)-c2ccccc2CO[C@H]1CN(C)S(=O)(=O)c1ccc(F)cc1	SIRT5 inh 21
Cc1nc2ccccn2c1-c1nnco1	Statin myotox sup 71.7 (no result: DENV2 CPE, SIRT5 inh, S100A4 inh HTS)
C[C@H](CO)N1C[C@H](C)[C@@H](CN(C)Cc2ccccc2)Oc2ccc(NS(=O)(=O)c3ccc(F)cc3)cc2C1=O	none
C#CC1(NC(=O)NC(C)C)CCCCC1	SIRT5 inh 94.1 (no result: PGC1a acetyl inh, Statin myotox sup)
CC1N(C)c2cc(NC(=O)c3ccco3)ccc2C1(C)C (stereo unspecified)	S100A4 inh HTS 179.6 (no result: PGC1a acetyl inh, Statin myotox sup)
CNC(=S)N1CCC(C(=O)c2ccc(Cl)cc2)CC1	DENV2 CPE 22
C[C@H](CO)N1C[C@H](C)[C@H](CN(C)Cc2ccc(C(=O)O)cc2)Oc2c(NS(=O)(=O)c3ccccc3)cccc2C1=O	DENV2 CPE 50
Cc1cccc(NC(=O)c2nc[nH]c2C(=O)NCCCNC(=O)c2[nH]cnc2C(=O)Nc2cccc(C)c2)c1	DENV2 CPE 45
C/C(CC(=O)Nc1ccc2c(c1)OCCO2)=N\NC(=O)Cc1ccccc1	none
Cc1ccccc1S(=O)(=O)NCC[C@H]1CC[C@H](NC(=O)Nc2cccc(Cl)c2)[C@@H](CO)O1	none
COc1ccccc1-c1ccc2c(c1)O[C@@H](CN(C)Cc1ccc3c(c1)OCO3)[C@H](C)CN([C@@H](C)CO)S2(=O)=O	SIRT5 inh 23.3
COCC(=O)N1[C@@H]2c3ccc(-c4ccc(F)cc4)c(=O)n3C[C@@H]2[C@@H](CO)[C@@H]1C(=O)Nc1ccccc1	none

Screening results: PubChem, Broad Institute
